Source: PubChem BioAssay
RAD54 branch = blocks human RAD54 Holliday junction branch migration; Q92698; FAM/BHQ fluorescence; inhibition, % at 10.4 µM; 0.14% of 360,000 active;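 active = mean normalized replicate activity at least 40 and at least half of replicates scoring 40 or more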;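 note: 0% = median of neutral control wells and 100% = median of positive control wells; inhibitors cause a drop in the FAM fluorescence signal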
PglD inh = PglD (C. jejuni) enzyme inhibition; purified PglD enzyme, DTNB colorimetric CoA detection; inhibition, % at 12.5 µM; 0.098% of 360,000 active; AID 602405; in the data active = inhibition above about 16%, passing the limit was not always enough
FN deposit inh = fibronectin deposition inhibition. AH1F fibroblasts, Alexa488-fibronectin deposition fluorescence, overnight. 0.086% of 350,000 active. AID 743247. inhibition, % at 12.6 µM;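 active = mean inhibition across replicates of 30% or more, regardless of how many single replicates reach that level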;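 note: positive control wells lacked labelled fibronectin entirely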
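Test system: AH1F fibroblast monolayer depositing Alexa488-labelled fibronectin into matrix. Input: 10000 cells per well. Technique: fluorescence, ex 485 nm, em 525 nm. Buffer or medium: DMEM plus 2% serum, read in PBS. Timing: 1 h cell adhesion before compound, then overnight fibronectin incubation. Compound: single dose, pinned. Read-out basis: inhibition from reduced deposited-fibronectin fluorescence.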
S100A4 inh HTS = blocks human S100A4 binding to myosin IIA peptide | P26447 | inhibition, % at 10.7 µM | 0.14% of 360,000 active | S100A4/TAMRA-MyoIIA peptide fluorescence polarization;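 active = mean inhibition of at least 70% across replicates, with every replicate also reaching that level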
Target sequence (P26447 whole entry, looked up): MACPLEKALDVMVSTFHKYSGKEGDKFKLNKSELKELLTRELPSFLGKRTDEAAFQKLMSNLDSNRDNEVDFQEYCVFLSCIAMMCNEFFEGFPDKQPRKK
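System – human S100A4 monomer protein, biochemical binding assay · Buffer or medium – Calcium-containing HEPES buffer, pH 7.2 · Timing – 5 min between mix addition and reading · Also added – TAMRA-labelled myosin IIA heavy-chain peptide probe, 5 nM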
PDI turbidity = inhibitors of human protein disulfide isomerase. AID 588391. 0.052% of 350,000 active. inhibition, % at 10 µM. PDI insulin aggregation turbidity, A650, 90 min;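 active = mean inhibition across replicates of 30% or more, whatever share of single replicates reach that level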
ERp5 block = blocks human ERp5 reductase activity on insulin. ERp5 insulin aggregation, absorbance 650 nm, 90 min. Q15084. 0.05% of 350,000 active. inhibition, % at 9.99 µM;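 active = mean replicate inhibition above about 25%, with every replicate also reaching it, limit read from the data, passing the limit was not always enough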
Target sequence (Q15084 whole entry, looked up): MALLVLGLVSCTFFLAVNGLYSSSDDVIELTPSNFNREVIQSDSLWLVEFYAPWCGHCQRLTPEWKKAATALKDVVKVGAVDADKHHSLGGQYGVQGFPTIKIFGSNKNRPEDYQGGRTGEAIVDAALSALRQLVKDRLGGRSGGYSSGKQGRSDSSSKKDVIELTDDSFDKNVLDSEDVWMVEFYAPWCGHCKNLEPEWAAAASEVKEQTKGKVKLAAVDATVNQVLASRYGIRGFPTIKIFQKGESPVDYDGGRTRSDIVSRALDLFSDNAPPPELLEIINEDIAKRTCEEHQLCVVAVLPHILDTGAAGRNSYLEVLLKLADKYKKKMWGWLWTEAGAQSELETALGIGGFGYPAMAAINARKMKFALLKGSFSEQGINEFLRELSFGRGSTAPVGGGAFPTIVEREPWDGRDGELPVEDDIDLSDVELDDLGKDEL
The depositor's hits bear a star; / = no result shown; + = active, no number. In the library only some 0.44% were active in any assay of this set; here they are far more common.

SMILES	RAD54 branch	PglD inh	FN deposit inh	S100A4 inh HTS	PDI turbidity	ERp5 block
C[C@@H]1CN([C@@H](C)CO)C(=O)c2cc(C#CC3(O)CCCC3)cnc2O[C@H]1CN(C)C(=O)Cc1cccnc1	-20.4	0.0	-16.5	4.8	/	27.8*
Cc1ccccc1S(=O)(=O)NCC[C@@H]1CC[C@H](NC(=O)C2CCC2)[C@H](CO)O1	-1.1	-0.4	/	2.2	/	-8.9
Cc1ccccc1S(=O)(=O)NCC[C@H]1CC[C@H](NC(=O)C2CCC2)[C@H](CO)O1	-7.8	-6.3	/	102.1*	/	-13.1
CCOc1ccc(C(=O)N(CC)CC(=O)Nc2ccc3c(c2)OCCO3)cc1OCC	-8.7	6.6	4.2	-0.9	7.3	7.6
NC(N)=Nc1nc(-c2ccccc2)c2cc(F)ccc2n1	55.9*	5.6	-10.5	19.1	-1.3	-1.4
COCC#Cc1ccc2c(c1)O[C@H](CN(C)S(C)(=O)=O)[C@@H](C)CN([C@@H](C)CO)S2(=O)=O	3.4	0.6	-4.2	-3.6	/	-3.5
Cc1cc(C)n2ncc(C(=O)NCc3ccc(Cl)cc3)c2n1	0.5	-0.4	46.0*	/	4.2	/
O=C(NCCCN1CCCC1)c1ccc(CS(=O)(=O)c2c(Cl)cccc2Cl)o1	-4.5	-6.4	6.4	1.7	-5.9	26.2*
O=C(C[C@@H]1CC[C@@H](NC(=O)NC2CCCC2)[C@H](CO)O1)NCc1ccc(F)cc1	1.5	-1.1	/	120.0*	/	6.8
Cc1ccc(NC(=O)C2CCN(S(=O)(=O)c3cnc[nH]3)CC2)cc1C	-5.0	-4.2	/	/	11.8	/
COc1cccc2c1C(=O)c1c(O)c3c(c(O)c1C2=O)C[C@@](O)(C(=O)CO)C[C@@H]3O[C@H]1C[C@H](N)[C@H](O)[C@H](C)O1	-94.3	2.7	-0.7	177.7*	7.1	8.0
COc1ccc([N+](=O)[O-])cc1NC(=O)CCN1CCN(C)CC1	/	/	3.0	3.3	0.2	-0.8
O=C(Nc1ccc(N2CCOCC2)cc1)C1CC1	-6.2	0.3	0.7	/	5.4	/
CCOC(=O)c1c(CN2CCN(CCO)CC2)n(-c2ccccc2)c2cc(Br)c(O)cc12	/	/	12.5	3.6	58.3*	-3.9
O=C(C1=C[C@H](c2ccccc2)C[C@H](OCc2ccc(CO)cc2)O1)N1CCCC1	/	/	/	-1.3	/	-4.0
CC(C)C[C@H]1COCc2cn(nn2)CC[C@@H](Cc2cccc(Cl)c2)C(=O)N1	/	/	-5.6	/	/	/
COc1ccc(-c2oc3ncnc(NCCCN4CCOCC4)c3c2-c2ccc(OC)cc2)cc1	5.6	0.3	+	/	-2.3	/
C[C@@H]1CN([C@@H](C)CO)S(=O)(=O)c2ccc(C#C[C@@H](C)O)cc2O[C@@H]1CN(C)C(=O)C1CC1	-8.6	5.2	/	67.9	/	-0.9
COc1ccc(/C=N/Nc2cc(C)nc3ccccc23)cc1	97.1*	-9.2	8.8	-7.5	1.2	1.5
COc1ccc2c3c(n(C)c2c1)[C@H](CO)N(CC1CCOCC1)CC31CN(C(=O)Nc2ccccc2)C1	/	/	/	-5.7	/	6.2
CCOc1c(Cl)cc(CNc2ccc(N3CCCC3)cc2)cc1OC	8.4	4.5	-3.2	0.5	-8.5	3.2
CCCN1[C@H](CO)[C@H](c2ccc(C3=CCCCC3)cc2)[C@@H]1CNC(=O)COC	/	/	-8.8	-1.1	/	1.6
Cc1cccc(N2CCN(S(=O)(=O)c3cn(C)cn3)CC2)c1C	1.7	0.6	42.5*	2.8	2.4	-10.3
COc1cccc(CN(C)C[C@H]2OCc3ccccc3-c3ccccc3C(=O)N([C@H](C)CO)C[C@H]2C)c1	/	/	-6.8	/	/	/
O=Cc1s/c(=N\S(=O)(=O)c2ccccc2)n(CCCCl)c1Cl	/	/	52.3*	-0.9	8.9	-0.7
SMILES	RAD54 branch	PglD inh	FN deposit inh	S100A4 inh HTS	PDI turbidity	ERp5 block
C[C@H]1CN(C)C(=O)c2cc([N+](=O)[O-])ccc2O[C@@H]1CN(C)C(=O)OC(C)(C)C	/	/	1.0	/	/	/
COc1ccc(Cl)cc1NC(=O)CSc1nc(Nc2ccccc2)nc(N2CCOCC2)n1	6.6	0.3	30.6*	-1.7	-0.1	3.1
O=C1C(N2CCOCC2)=Cc2cccc3cccc1c23	-6.5	-3.2	-17.5	90.1*	11.9	-3.3
CCOC(=O)c1cc(CC)sc1NC(=O)CCC(=O)O	0.5	-0.2	/	/	-5.7	/
C[C@@H]1CCCCO[C@H](CN(C)C(=O)Nc2ccc3c(c2)OCO3)[C@H](C)CN([C@H](C)CO)C(=O)c2cc(NC(=O)NC3CCCCC3)ccc2O1	8.1	-2.0	/	/	/	/
CC(C)C#Cc1cnc2c(c1)C(=O)N([C@H](C)CO)C[C@H](C)[C@H](CN(C)C(=O)Nc1ccc(F)cc1)O2	-3.5	-2.2	2.8	77.8*	/	1.8
C[C@@H](NC(=O)C[C@@H]1CC[C@H](NC(=O)C2CCC2)[C@H](CO)O1)c1ccccc1	-6.0	0.7	/	106.5*	/	-3.2
CO[C@@H]1CN(C)C(=O)c2cc(NC(C)=O)ccc2OC[C@H](C)N(Cc2cncnc2)C[C@H]1C	/	/	6.6	75.6*	/	2.3
O=C(COc1cccc(Cl)c1)N/N=C\c1cc2ccccc2nc1Cl	-5.7	5.3	/	/	5.7	/
COc1cccc2c(N/N=C/c3ccc(O)c(O)c3)cc(C)nc12	-0.9	-1.7	0.8	-2.7	-6.7	-1.7
COc1ccc(-c2cc3nc(CCl)[nH]c(=O)c3s2)cc1	-11.1	-0.7	-1.9	-2.9	39.4*	0.0
O=C(NCc1cccnc1)/C(=C\c1ccc(-c2ccc(Cl)c(Cl)c2)o1)S(=O)(=O)c1ccccc1	-1.0	-7.7	31.2*	-3.5	-3.5	-3.4
O=C1C=CC2(C=C1)O[C@H](Cc1ccccc1)[C@@H](Cc1ccccc1)O2	/	/	41.4*	0.5	44.5*	2.8
O=C(NCCCN1CCN(c2cccc(Cl)c2)CC1)c1cccc(N2CCCC2=O)c1	/	/	/	/	12.9	/
C[C@@H]1CN([C@H](C)CO)C(=O)c2cc(C#CC3CC3)cnc2O[C@@H]1CN(C)Cc1ccccc1C(=O)O	6.2	0.6	/	8.9	/	10.8
Cn1c(O)c(/C=C2\C=Nc3ccccc32)sc1=Nc1ccc(C(=O)O)cc1	-6.1	1.7	1.3	-3.5	54.2*	-0.8
Nc1cnccc1C(=O)O	-40.9	3.7	7.1	79.7*	-5.0	0.5
Cc1cccc(NC(=O)c2ccc(C3SCC(=O)N3CCc3ccccc3)cc2)c1 (stereo unspecified)	2.7	-0.9	32.6*	1.9	-5.2	-0.7
O=C(C[C@H]1C[C@@H]2c3cc(NC(=O)NC4CCCCC4)ccc3O[C@@H]2[C@H](CO)O1)NC1CCCC1	/	/	-8.9	/	/	/
